Experimental data published in ChEMBL document CHEMBL2390921, “A novel benzazepinone sodium channel blocker with oral efficacy in a rat model of neuropathic pain” (Bioorg Med Chem Lett, 2013).

Tests used:
[1] = test system: Rattus norvegicus; experiment: Neurotoxicity in rat assessed as motor impairment at 30 to 100 mg/kg, po after 2 to 4 hrs by rotarod test; type: toxicity, organism-based; design: route oral; conditions: in vivo
Outline: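 Rats were trained on a rotarod for 3 min at 10 rpm, then given a single oral dose of test agent or vehicle and tested at 2 and 4 h post-dose. During testing the rod ran at 10 rpm for 60 s, then accelerated to 60 rpm. Time to fall after the start of acceleration was recorded. Impairment was defined as >20% reduction in latency.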

[2] = test system: Rattus norvegicus; experiment: Analgesic activity in rat spinal nerve ligation neuropathic pain model assessed as reversal of allodynia at 30 mg/kg, po measured at 24 hrs relative to control; type: functional
Outline: (§1)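 Rat spinal nerve ligation model. Seven days after surgery, rats received a single oral dose (3, 10 or 30 mg/kg) of test agent or vehicle. Tactile allodynia was scored at 2, 4, 8 and 24 h post-dose with calibrated von Frey filaments using an up-down paradigm. Threshold is the force giving a 50% withdrawal rate. %MPE = (post-compound − post-SNL)/(pre-SNL − post-SNL) × 100, where 100% is full reversal.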

[3] = test system: Rattus norvegicus; experiment: Analgesic activity in rat spinal nerve ligation neuropathic pain model assessed as reversal of allodynia at 3 mg/kg, po measured at 24 hrs relative to control; type: functional; outline: as §1
[4] = test system: Rattus norvegicus; experiment: Analgesic activity in rat spinal nerve ligation neuropathic pain model assessed as reversal of allodynia at 30 mg/kg, po measured at 8 hrs relative to control; type: functional; outline: as §1
[5] = test system: Rattus norvegicus; experiment: Analgesic activity in rat spinal nerve ligation neuropathic pain model assessed as reversal of allodynia at 30 mg/kg, po measured at 4 hrs relative to control; type: functional; outline: as §1
[6] = test system: Rattus norvegicus; experiment: Analgesic activity in rat spinal nerve ligation neuropathic pain model assessed as reversal of allodynia at 10 mg/kg, po measured at 2 hrs relative to control; type: functional; outline: as §1
[7] = test system: Rattus norvegicus; experiment: Analgesic activity in rat spinal nerve ligation neuropathic pain model assessed as reversal of allodynia at 30 mg/kg, po measured at 2 hrs relative to control; type: functional; outline: as §1
[8] = molecular target: Delta-type opioid receptor (Homo sapiens) (UniProt P41143); experiment: Binding affinity to delta opioid receptor (unknown origin) at 25 uM relative to control
Chain of Delta-type opioid receptor (Homo sapiens) (P41143 whole entry): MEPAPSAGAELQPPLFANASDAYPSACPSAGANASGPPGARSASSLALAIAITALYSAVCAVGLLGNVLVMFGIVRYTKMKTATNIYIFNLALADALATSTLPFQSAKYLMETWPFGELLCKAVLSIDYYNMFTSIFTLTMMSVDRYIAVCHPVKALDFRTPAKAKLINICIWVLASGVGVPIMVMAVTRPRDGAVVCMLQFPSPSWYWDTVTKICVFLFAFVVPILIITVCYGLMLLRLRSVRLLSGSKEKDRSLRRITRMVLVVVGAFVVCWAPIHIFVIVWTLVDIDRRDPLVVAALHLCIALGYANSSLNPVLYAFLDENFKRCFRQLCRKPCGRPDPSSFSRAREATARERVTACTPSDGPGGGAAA

[9] = molecular target: Cannabinoid receptor 2 (Homo sapiens) (UniProt P34972); experiment: Binding affinity to CB2 receptor (unknown origin) at 25 uM relative to control
[10] = molecular target: T1, B1 bradykinin receptor (Homo sapiens) (UniProt P46663); experiment: Binding affinity to BK1 receptor (unknown origin) at 25 uM relative to control
T1 sequence (whole entry): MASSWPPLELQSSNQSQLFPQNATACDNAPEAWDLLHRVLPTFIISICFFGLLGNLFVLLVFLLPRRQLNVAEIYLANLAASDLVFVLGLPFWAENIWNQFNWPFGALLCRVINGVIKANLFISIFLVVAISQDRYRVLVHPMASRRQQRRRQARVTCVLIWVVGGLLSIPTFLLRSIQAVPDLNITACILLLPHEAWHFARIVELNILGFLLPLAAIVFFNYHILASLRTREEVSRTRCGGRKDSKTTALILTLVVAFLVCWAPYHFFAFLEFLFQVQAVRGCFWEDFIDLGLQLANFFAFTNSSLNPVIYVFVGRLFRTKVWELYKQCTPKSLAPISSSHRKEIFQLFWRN

[11] = molecular target: Prostaglandin G/H synthase 1 (Homo sapiens) (UniProt P23219); experiment: Binding affinity to COX1 (unknown origin) at 25 uM relative to control
Chain of Prostaglandin G/H synthase 1 (Homo sapiens) (P23219 whole entry): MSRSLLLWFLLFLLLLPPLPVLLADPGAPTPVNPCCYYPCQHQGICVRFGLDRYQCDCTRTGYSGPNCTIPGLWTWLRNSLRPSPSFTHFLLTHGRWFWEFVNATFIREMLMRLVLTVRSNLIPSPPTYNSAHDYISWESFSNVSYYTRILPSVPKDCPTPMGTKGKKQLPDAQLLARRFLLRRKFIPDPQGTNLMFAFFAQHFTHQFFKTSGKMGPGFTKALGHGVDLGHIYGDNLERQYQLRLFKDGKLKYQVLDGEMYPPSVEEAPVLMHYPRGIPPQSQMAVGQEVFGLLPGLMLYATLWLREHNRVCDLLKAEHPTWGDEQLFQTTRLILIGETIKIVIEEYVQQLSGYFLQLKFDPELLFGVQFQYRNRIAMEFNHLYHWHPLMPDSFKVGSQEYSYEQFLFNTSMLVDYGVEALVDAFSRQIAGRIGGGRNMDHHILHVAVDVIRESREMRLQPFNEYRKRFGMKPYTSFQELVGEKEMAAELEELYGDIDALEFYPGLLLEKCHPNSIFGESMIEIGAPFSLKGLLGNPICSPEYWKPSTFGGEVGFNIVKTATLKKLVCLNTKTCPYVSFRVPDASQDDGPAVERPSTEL

[12] = molecular target: T2, Prostaglandin E2 receptor EP1 subtype (Homo sapiens) (UniProt P34995); experiment: Binding affinity to prostaglandin receptor EP1 (unknown origin) at 25 uM relative to control
T2 sequence (whole entry): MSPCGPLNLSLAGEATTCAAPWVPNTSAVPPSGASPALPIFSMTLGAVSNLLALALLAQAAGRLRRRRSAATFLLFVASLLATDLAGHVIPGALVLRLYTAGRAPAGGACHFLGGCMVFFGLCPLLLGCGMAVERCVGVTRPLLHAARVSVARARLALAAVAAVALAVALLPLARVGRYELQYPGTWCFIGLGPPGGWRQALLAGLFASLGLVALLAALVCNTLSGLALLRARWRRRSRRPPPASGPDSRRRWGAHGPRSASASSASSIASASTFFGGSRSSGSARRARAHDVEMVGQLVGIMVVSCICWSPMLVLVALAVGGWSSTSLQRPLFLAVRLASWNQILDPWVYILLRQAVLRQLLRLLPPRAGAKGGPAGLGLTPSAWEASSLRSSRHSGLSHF

[13] = molecular target: T3, Sodium channel protein type 9 subunit alpha (Homo sapiens, UniProt Q15858); experiment: Binding affinity to resting state of human NaV1.7 channel by whole-cell patch clamp assay
Outline: (§2)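 Manual whole-cell voltage clamp measuring block of resting and inactivated channel states at room temperature. Data acquired at 50 kHz, filtered at 10 kHz. Bath: 40 mM NaCl, 120 mM NMDG-Cl, 1 mM KCl, 2.7 mM CaCl2, 0.5 mM MgCl2, 10 mM NMDG-HEPES, pH 7.4.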
Target sequence in this assay (Q15858 whole entry, looked up): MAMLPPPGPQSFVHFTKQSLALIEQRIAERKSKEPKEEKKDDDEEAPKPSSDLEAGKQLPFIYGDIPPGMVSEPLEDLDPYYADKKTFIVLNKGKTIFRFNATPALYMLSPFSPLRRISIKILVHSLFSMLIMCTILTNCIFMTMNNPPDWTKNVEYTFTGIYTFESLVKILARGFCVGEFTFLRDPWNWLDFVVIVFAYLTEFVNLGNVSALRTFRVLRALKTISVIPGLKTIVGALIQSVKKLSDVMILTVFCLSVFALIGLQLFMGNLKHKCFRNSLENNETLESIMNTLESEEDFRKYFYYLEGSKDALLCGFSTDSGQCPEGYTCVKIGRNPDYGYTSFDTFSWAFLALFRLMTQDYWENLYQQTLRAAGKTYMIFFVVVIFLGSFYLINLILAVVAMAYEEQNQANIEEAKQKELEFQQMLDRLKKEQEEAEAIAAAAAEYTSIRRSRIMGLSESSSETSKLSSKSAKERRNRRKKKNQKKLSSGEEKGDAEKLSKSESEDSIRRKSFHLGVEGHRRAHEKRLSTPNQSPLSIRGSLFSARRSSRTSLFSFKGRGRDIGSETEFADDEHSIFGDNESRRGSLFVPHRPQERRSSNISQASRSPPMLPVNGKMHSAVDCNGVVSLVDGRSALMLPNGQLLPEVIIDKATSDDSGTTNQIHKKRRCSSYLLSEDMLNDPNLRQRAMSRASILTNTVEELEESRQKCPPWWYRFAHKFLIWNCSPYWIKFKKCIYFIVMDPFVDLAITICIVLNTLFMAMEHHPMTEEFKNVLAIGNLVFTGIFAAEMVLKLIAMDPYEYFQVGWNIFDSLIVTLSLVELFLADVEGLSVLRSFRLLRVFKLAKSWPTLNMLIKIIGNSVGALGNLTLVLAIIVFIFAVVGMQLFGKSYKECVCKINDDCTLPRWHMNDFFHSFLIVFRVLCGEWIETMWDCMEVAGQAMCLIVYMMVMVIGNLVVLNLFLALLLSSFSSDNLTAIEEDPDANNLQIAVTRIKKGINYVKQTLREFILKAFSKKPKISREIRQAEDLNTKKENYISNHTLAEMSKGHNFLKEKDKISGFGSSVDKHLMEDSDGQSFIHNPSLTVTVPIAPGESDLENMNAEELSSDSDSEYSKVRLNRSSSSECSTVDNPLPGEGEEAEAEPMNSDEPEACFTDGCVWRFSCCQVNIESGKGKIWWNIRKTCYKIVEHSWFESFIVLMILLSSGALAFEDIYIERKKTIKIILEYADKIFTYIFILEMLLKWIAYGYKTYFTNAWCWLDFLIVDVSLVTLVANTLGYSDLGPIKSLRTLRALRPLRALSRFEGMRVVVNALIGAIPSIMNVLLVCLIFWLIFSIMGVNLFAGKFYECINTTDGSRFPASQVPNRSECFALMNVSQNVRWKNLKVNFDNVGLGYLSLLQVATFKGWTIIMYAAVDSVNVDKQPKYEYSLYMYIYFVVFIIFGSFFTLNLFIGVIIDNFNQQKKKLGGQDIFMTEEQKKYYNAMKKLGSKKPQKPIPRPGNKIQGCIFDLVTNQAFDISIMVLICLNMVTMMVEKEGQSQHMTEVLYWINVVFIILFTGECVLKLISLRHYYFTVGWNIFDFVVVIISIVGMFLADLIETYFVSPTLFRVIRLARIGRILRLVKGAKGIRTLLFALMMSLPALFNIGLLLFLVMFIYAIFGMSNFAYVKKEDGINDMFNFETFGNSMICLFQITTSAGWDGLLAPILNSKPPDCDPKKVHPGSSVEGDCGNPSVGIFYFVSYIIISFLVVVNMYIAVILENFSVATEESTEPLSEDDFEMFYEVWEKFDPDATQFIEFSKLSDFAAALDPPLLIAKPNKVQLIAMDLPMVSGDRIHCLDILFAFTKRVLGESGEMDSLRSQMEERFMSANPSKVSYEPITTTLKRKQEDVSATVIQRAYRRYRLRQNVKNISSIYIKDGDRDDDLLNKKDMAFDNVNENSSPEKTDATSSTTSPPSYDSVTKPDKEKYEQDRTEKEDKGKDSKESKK

[14] = molecular target: Sodium channel protein type 10 subunit alpha (Homo sapiens) (UniProt Q9Y5Y9); experiment: Binding affinity to inactivated state of NaV1.8 channel (unknown origin) by whole-cell patch clamp assay; outline: as §2
[15] = molecular target: Sodium channel protein type 8 subunit alpha (Homo sapiens) (UniProt Q9UQD0); experiment: Binding affinity to inactivated state of NaV1.6 channel (unknown origin) by whole-cell patch clamp assay; outline: as §2
Chain of Sodium channel protein type 8 subunit alpha (Homo sapiens) (Q9UQD0 whole entry, looked up): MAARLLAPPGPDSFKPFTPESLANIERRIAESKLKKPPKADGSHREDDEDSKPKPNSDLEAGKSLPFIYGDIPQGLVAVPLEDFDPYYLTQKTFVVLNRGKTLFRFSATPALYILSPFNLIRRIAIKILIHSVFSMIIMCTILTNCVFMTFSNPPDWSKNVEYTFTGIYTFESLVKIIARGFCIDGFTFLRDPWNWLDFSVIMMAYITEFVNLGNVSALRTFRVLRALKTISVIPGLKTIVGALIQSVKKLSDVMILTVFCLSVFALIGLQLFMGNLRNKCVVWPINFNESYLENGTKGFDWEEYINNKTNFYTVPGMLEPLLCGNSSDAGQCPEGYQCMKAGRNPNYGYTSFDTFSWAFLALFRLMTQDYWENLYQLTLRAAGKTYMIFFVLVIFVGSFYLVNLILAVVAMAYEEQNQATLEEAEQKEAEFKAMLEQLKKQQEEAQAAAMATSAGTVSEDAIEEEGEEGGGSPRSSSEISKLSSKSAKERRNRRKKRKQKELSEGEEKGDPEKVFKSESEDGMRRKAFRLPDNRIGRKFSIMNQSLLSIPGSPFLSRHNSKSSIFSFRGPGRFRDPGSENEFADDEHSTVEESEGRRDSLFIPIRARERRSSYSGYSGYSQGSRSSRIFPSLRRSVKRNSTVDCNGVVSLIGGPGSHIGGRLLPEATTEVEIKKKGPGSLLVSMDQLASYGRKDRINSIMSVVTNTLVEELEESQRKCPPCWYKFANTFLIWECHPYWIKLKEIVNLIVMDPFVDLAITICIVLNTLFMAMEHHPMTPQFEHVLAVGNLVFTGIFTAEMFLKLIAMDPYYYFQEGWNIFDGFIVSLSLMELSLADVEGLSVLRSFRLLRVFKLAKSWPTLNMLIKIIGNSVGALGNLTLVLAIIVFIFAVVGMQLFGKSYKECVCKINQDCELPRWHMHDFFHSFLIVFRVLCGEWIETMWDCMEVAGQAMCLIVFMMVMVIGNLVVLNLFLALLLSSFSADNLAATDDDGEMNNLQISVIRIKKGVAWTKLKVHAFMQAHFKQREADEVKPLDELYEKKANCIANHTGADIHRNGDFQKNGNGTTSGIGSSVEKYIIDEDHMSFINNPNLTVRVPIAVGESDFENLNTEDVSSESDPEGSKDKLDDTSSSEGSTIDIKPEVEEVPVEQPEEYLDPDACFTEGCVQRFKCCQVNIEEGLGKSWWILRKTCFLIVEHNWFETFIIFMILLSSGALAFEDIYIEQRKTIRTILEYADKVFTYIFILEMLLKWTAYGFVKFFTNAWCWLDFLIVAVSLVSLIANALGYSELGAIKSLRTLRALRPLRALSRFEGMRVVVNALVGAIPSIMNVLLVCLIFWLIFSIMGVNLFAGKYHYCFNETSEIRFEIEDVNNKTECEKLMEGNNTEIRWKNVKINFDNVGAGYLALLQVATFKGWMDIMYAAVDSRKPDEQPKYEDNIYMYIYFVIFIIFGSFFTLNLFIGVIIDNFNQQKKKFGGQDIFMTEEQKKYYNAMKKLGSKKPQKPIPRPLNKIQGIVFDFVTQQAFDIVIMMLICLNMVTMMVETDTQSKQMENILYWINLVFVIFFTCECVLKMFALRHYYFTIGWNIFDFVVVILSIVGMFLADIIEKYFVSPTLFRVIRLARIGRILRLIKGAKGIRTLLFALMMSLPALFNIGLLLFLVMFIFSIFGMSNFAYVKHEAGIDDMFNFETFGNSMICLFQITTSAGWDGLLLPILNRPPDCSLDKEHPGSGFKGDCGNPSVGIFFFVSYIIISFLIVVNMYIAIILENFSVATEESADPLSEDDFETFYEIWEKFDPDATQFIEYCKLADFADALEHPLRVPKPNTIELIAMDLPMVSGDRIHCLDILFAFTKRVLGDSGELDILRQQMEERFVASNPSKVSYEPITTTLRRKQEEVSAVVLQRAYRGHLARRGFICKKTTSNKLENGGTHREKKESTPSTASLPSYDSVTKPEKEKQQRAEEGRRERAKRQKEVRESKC

[16] = molecular target: T3, Sodium channel protein type 9 subunit alpha; experiment: Binding affinity to inactivated state of human NaV1.7 channel by whole-cell patch clamp assay; outline: as §2
Target sequence in this assay (Q15858 whole entry, looked up): as the sequence (Q15858 whole entry, looked up) above

[17] = molecular target: T3, Sodium channel protein type 9 subunit alpha; experiment: Binding affinity to inactivated state of human NaV1.7 channel assessed as inhibition of current evoked by 6 ms depolarizations to 0 mV from holding potential -70 mV at 3 uM by whole-cell patch clamp assay relative to vehicle-treated control
Target sequence in this assay (Q15858 whole entry, looked up): as above

[18] = Plasma clearance in Sprague-Dawley rat at 3 mg/kg, po and 1 mg/kg, iv; type: ADME, organism-based
Outline: (§3)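 Fasted male Sprague–Dawley rats (n = 3 per route) were dosed with 1.5 mg/mL solutions in PEG300/water or DMSO/PEG300/water, either 1.0 mg/kg iv via femoral-vein cannula or 3.0 mg/kg by oral gavage. Blood was sampled at 5 min (iv only), 15 and 30 min, and 1, 2, 4, 6 and 8 h. Plasma levels were measured by LC–MS/MS after acetonitrile protein precipitation.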

[19] = test system: Rattus norvegicus; experiment: Dose normalized AUC in Sprague-Dawley rat at 3 mg/kg, po; type: ADME, organism-based; design: dose 3 mg/kg, route oral; conditions: in vivo; outline: as §3
[20] = molecular target: hERG (KCNH2) (Homo sapiens, UniProt Q12809); experiment: Displacement of [35S]-MK0499 from human ERG expressed in HEK293 cell membranes at 10 uM after 2 hrs by liquid scintillation counting analysis relative to control; conditions: membranes of HEK293 cells that express human ERG, probe [35S]-MK0499
Outline: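 hERG binding assay measuring displacement of 35S-labelled MK-0499, a known hERG blocker.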

[21] = molecular target: T3, Sodium channel protein type 9 subunit alpha; experiment: Inhibition of human NaV1.7 channel expressed in HEK293 cells by FRET assay; type: cell-based
Outline: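 HEK293 cells stably expressing human Nav1.7. Channel block was read in a functional membrane-potential assay based on FRET between two membrane-associated dyes; IC50 determined.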
Target sequence in this assay (Q15858 whole entry): as the sequence (Q15858 whole entry, looked up) above

Activity [8]: < 50%
Activity [9]: < 50%
Activity [10]: < 50%
Activity [11]: < 50%
Activity [12]: < 50%
K [13]: 24 µM
K [14]: 3.02 µM
K [15]: 3.88 µM
K [16]: 0.44 µM
inhibition [17]: 48%
clearance [18]: 43 mL/min/kg
AUC/dose [19]: 0.72 µM·h/mg/kg
IC50 [21]: 117 nM
Structure (SMILES): O=C(N[C@H](Cc1ccccc1F)C(=O)N[C@@H]1CCc2c(F)c(F)cc(F)c2N(C2CC2)C1=O)C1CC1C(F)(F)F (stereo partly specified)
Activity [1]: Non-toxic
Activity [2]: 10%
Activity [3]: 1%
Activity [4]: 28%
Activity [5]: 55%
Activity [6]: 43%
Activity [7]: 62%
inhibition at 2 h, 10 µM [20]: 26%
